Reference: ChEMBL document CHEMBL2311329, “Synthesis and biological evaluation of a folate-targeted rhaponticin conjugate” (Bioorg Med Chem, 2013)
The source made the active and inactive calls. The rule behind the calls is not given here.

Legend:
KB = assay: Antitumor activity against FR-positive human KB cells assessed as decrease in cell viability measured after 48 hrs by MTT proliferation assay; format: functional, cell-based
Procedure, shortened: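 Cells kept in folate-free RPMI with 10% heat-inactivated FCS. Seeded at 1.0 × 10^4 cells/well and left to adhere overnight. Medium then replaced with drug at 0.1–500 nM, with or without 0.01 mM FA competitor, for 48 h at 37 °C. MTT added for 3 h, formazan dissolved in DMSO, A570 read against a no-MTT baseline. Viability given as % of control; 5 repeats.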

M109 = assay: In vivo antitumor activity against FR-positive mouse M109 cells implanted in Balb/c mouse assessed as decrease in tumor volume at 2 umol/kg, iv treated 33 days after implantation for TIW 3 week schedule; format: functional, organism-based
Mus musculus = assay: Toxicity in FR-positive human KB cells implanted Balb/c mouse assessed as gross toxicity at 2 umol/kg, iv TIW 2 week schedule; format: organism-based; details: in vivo, 336 h
Procedure, shortened: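 Female Balb/c mice, 6–7 weeks old, on folate-free diet. 1 × 10^6 KB cells injected into the dorsal subcutis. Dosing began at tumor volumes of 50–110 mm³: 2 µmol/kg iv, three times a week for 2 weeks, alone or with 40-fold excess FA; PBS for controls. Caliper volumes (0.5 × L × W²) every 2–3 days; body weight followed. n = 5 per cohort.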

[1] = Half life in human serum at 37 degC; format: ADME, cell-free
Procedure, shortened: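 Compound added to human serum at a final 200 µM and held at 37 °C in a water bath for up to 24 h. Samples taken at 1–3, 5, 8, 12, 18 and 24 h (n = 3). Compound recovered by solid-phase extraction after adding 6 M guanidine (pH 7.4), then measured by HPLC as % recovery.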

| IC50 (KB) [nM] | half-life [1] [h] | Structure (SMILES) | inhibition (KB) | inhibition (M109) | Activity (Mus musculus) |
| --- | --- | --- | --- | --- | --- |
| – | – | COc1ccc(/C=C/c2cc(O)cc(O[C@@H]3O[C@H](CN)[C@@H](O)[C@H](O)[C@H]3O)c2)cc1O | Active | – | – |
| – | – | COc1ccc(/C=C/c2cc(O)cc(O[C@@H]3O[C@H](CNC(=O)OCCSSc4ccccn4)[C@@H](O)[C@H](O)[C@H]3O)c2)cc1O | Active | – | – |
| 34 | 3.5 | COc1ccc(/C=C/c2cc(O)cc(O[C@@H]3O[C@H](CO)[C@@H](O)[C@H](O)[C@H]3O)c2)cc1O [RHAPONTIN] | – | Active | Toxic |
